Measured values published in ChEMBL document CHEMBL2424657, “Identification of the KDM2/7 histone lysine demethylase subfamily inhibitor and its antiproliferative activity” (J Med Chem, 2013).

What was measured:
[1] = target: T1, Lysine-specific demethylase 4A (Homo sapiens, UniProt O75164); assay: Inhibition of KDM4A (unknown origin) using H3K9me3 peptide and 2-oxoglutarate as substrate after 1 hr by FDH-coupled assay
T1 sequence (O75164 whole entry): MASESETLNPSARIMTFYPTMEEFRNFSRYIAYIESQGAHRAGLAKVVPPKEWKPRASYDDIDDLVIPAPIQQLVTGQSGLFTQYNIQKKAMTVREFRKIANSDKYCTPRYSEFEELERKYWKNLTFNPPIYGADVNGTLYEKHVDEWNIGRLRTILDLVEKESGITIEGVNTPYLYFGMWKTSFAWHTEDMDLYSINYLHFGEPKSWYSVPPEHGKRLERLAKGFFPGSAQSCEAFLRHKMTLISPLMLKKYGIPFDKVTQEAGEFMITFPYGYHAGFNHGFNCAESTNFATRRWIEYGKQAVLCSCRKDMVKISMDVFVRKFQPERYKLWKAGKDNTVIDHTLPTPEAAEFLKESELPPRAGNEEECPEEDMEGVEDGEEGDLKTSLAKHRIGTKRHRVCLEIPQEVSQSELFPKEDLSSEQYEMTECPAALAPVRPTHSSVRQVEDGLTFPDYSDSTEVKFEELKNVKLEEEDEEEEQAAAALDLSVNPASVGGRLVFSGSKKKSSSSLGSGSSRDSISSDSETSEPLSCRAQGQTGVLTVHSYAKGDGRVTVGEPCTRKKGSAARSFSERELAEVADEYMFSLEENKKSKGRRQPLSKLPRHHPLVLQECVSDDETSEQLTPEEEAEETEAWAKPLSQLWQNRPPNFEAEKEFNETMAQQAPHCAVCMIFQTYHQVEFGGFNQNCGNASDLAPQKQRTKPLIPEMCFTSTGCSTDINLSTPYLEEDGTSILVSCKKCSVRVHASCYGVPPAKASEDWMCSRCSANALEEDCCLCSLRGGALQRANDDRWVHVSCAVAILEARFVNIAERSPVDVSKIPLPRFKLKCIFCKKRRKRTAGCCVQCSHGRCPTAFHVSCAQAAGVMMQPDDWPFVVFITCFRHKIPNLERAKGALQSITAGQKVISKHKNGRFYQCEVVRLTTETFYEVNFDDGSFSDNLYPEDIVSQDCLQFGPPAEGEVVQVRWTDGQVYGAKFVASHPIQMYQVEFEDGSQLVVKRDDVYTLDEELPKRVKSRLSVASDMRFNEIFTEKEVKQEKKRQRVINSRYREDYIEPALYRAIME
In short: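 Run as the FDH-coupled KDM4C format, with compounds in DMSO and activity relative to a DMSO control. KDM4A was used at 0.37 mg/mL final with H3K9me3 peptide. KDM5A was used at 0.64 mg/mL final with H3K4me3 peptide. Values are means of two experiments.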

[2] = target: Histone lysine demethylase PHF8 (Homo sapiens, UniProt Q9UPP1); assay: Inhibition of KDM7B (unknown origin) using H3K4me3K9me2 and 2-oxoglutarate as substrate after 1 hr by matrix-assisted laser desorption ionization time of flight mass spectrometry
Sequence of Histone lysine demethylase PHF8 (Q9UPP1 whole entry): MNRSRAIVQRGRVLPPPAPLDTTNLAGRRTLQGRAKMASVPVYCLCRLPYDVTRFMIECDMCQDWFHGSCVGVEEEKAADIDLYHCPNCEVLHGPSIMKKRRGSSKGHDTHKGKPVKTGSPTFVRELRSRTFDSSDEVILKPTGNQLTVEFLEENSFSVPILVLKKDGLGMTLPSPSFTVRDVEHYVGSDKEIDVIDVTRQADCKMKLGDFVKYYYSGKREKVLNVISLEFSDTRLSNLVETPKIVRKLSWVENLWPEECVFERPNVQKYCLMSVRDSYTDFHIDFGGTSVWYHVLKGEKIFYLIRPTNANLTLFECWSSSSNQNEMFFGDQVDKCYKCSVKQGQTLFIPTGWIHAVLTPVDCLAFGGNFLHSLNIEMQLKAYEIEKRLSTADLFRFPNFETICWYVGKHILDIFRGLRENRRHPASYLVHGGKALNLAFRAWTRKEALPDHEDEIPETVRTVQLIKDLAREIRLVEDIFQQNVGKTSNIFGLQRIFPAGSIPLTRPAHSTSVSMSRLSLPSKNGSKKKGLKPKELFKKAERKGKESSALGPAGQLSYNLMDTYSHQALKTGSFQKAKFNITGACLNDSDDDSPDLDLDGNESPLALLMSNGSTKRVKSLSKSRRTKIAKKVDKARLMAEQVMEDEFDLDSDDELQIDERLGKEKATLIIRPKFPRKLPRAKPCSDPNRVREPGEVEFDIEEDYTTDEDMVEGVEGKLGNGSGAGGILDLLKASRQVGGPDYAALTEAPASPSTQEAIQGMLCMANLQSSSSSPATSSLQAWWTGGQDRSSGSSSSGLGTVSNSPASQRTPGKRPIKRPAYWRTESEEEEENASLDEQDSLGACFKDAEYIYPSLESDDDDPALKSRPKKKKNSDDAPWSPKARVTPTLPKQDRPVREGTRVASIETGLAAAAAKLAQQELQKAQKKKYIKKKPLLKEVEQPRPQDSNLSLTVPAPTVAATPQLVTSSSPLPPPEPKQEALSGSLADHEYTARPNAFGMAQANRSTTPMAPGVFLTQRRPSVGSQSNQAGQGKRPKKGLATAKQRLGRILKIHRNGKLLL
In short: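 Enzyme (0.5 mg/mL) was reacted with 5 μM H3K4me3K9me2 peptide, 0.5 mM 2-oxoglutarate, 20 μM Fe(II), 20 μM ZnCl2, 0.5 mM ascorbate, 150 mM KCl, glutathione and DTT in 10 mM Tris-HCl pH 8.0 for 1 h at 37 °C. Inhibition was calculated from the remaining H3K9me2, and IC50 was taken as the concentration halving H3K9me2 removal. Values are means of two experiments.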

[3] = target: T2, Lysine-specific demethylase 7A (Homo sapiens, UniProt Q6ZMT4); assay: Inhibition of KDM7A (unknown origin) using K27me2 peptide as substrate by MALDI assay
T2 sequence (Q6ZMT4 whole entry): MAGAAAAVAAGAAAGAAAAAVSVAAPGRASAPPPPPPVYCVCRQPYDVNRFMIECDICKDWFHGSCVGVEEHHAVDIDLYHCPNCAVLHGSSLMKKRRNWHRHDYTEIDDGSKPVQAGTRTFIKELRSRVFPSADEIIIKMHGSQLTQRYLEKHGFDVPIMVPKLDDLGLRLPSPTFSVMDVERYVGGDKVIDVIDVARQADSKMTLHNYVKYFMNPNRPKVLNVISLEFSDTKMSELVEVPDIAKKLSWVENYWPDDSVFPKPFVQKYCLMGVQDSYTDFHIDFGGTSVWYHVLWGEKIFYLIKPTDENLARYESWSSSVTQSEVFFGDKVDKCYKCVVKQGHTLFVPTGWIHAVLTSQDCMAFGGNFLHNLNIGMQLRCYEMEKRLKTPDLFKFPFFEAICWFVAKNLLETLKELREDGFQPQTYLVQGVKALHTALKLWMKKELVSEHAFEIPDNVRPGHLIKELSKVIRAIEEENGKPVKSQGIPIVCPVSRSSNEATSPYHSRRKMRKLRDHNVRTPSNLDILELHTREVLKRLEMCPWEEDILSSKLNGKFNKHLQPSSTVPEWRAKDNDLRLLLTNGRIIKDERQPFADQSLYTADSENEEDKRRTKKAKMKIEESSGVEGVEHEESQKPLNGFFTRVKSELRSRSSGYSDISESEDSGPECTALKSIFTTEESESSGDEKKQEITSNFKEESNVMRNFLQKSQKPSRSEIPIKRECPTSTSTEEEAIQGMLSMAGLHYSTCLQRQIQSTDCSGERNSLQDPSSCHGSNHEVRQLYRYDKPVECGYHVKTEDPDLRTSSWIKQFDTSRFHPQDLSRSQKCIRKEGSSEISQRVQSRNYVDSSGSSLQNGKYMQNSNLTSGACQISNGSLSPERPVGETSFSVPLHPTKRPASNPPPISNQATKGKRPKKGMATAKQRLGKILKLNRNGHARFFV

[4] = test system: HeLa; assay: Growth inhibition of human HeLa cells after 48 hrs by MTT assay; format: functional
In short: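 Cells were seeded at 5000/well in RPMI 1640 with 10% FBS and allowed to attach overnight, then exposed for 48 h at 37 °C in 5% CO2. MTT was added for 3 h, and the dye was solubilized in HCl–2-propanol and read at 560 nm (reference 750 nm).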

Row | IC50 [1] [nM] | IC50 [2] [nM] | IC50 [3] [nM] | GI50 [4] [nM] | SMILES
1 | 800 | 19000 | 1600 | > 470000 | CN(C)CCCCCCCCC(=O)N(O)CCC(=O)O
2 | > 120000 | 1200 | 200 | 40000 | O=C(O)CCN(O)C(=O)CCCCCCCCC1CC1
